# High-throughput results as filed in PubChem.
# The sample as a whole holds a higher share of hits than the screen did.
# T cruzi inh: inhibitors of intracellular T. cruzi growth, primary screen, luminescence, NIH3T3 host cells | T. cruzi beta-gal in NIH3T3, 90 h | inhibition, % (no concentration beside the values) | 300,000 compounds, 1.4% hits | AID 1885, 2009;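 active means mean inhibition across valid replicates above about 55%, limit read from the data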;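 further: signal also drops with host cell toxicity which is not excluded here; higher percent means less beta-gal luminescence so fewer parasites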
#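 Material: NIH/3T3 host cells with β-galactosidase reporter T. cruzi; Input: 5,000 host fibroblasts per well; Medium: DMEM, 2% fetal bovine serum; Compound: 50 nL DMSO compound solution per well; Schedule: 3 h host attachment, then at least 90 h co-culture; Detection: luminescent β-galactosidase signal after 60 min lysis.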
# Dynein transport: inhibitors of GR-EGFP nuclear translocation, primary screen, dynein cargo transport inhibitor project, imaging, high-content, 3617.4 mouse cells; 220,000 compounds, 0.47% hits; test concentration mostly 20 µM; stimulated with dexamethasone, 1 µM; stronger effect = lower value; z-score, hits read low; AID 1381, 2008;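 active means plate z-score of nuclear minus cytoplasmic receptor signal below a set negative limit, without overly bright fluorescence or cell loss, cut at about -3.5 in these data, passing the limit was not always enough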;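 further: z-score of nuclear minus cytoplasmic ring GR-EGFP intensity difference per well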
#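 Buffer or medium: tet-free medium with charcoal-stripped serum / Also added: dexamethasone agonist, 1.0 µM final, for 30 min / Timing: induction 48 h, compound 1 h, agonist 30 min / Measured by: high-content fluorescence imaging after fixation / Read-out: nuclear-to-cytoplasmic GR-EGFP distribution per well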
# UPR CHOP act: activators of apoptotic CHOP UPR arm, primary screen, cell-based, CHO-CHOP luciferase reporter, luminescence, uHTS; UPR activation; percent of tunicamycin response over DMSO baseline; activation, % at 10 µM; 330,000 compounds, 0.34% hits; AID 449763, 2010;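 active means at 10 µM dose, activation of 40% or more, normalized to positive control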
#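 System: CHO CHOP reporter cells. Amount: 500 cells per well. Buffer or medium: F12 medium, 10% FBS. Compound dosing: one dose, 10 µM in 0.5% DMSO. Incubation: 6 h compound exposure at 37 °C after overnight seeding. Technique: Steady-Glo luciferase luminescence. Benchmarks: tunicamycin and DMSO controls.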
# CHOP inh: inhibitors of CHOP promoter induction, primary screen, cell-based, unfolded protein response, luciferase reporter; 220,000 compounds, 3.8% hits; inhibition, % at 10 µM; CHO-K1 CHOP-promoter luciferase, tunicamycin-induced, 15-18 h; AID 2732, 2010;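 active means compounds that reduced the stress-induced luciferase reporter signal by more than about 70% of percent inhibition, limit read from the data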
# UPR XBP1 act: activators of adaptive XBP1 UPR arm, primary screen, cell-based, CHO-XBP1 luciferase reporter, luminescence, uHTS; activation, % at 20 µM; IRE1-XBP1 UPR activation; percent of tunicamycin response, DMSO as zero; 330,000 compounds, 0.33% hits; AID 463104, 2010;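 active means versus positive control, 20 µM dose yields 30% or more activation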
#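 Assay system: CHO-XBP1 luciferase reporter cells; Schedule: 6 h treatment, 37 °C; Detection: glow luminescence from Steady-Glo reagent; Benchmarks: high control tunicamycin 10 µg/mL final, low control DMSO vehicle only.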
# Lmaj promast: Leishmania major promastigote growth inhibition, primary screen; inhibition, % at 10 µM; AID 1063, 2008; Leishmania major promastigotes, resazurin fluorescence viability; 200,000 compounds, 9% hits; in the data active means inhibition above about 50%;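 further: promastigotes grown with compound for 44 hours at 28 °C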
# Numbers stand for hits; – = inactive; ? = inconclusive; · = no result shown.
SMILES,T cruzi inh,Dynein transport,UPR CHOP act,CHOP inh,UPR XBP1 act,Lmaj promast
O=C(c1ccco1)N1CCCN(Cc2nc(-c3cccs3)no2)CC1,–,–,–,–,–,86
CCC(=O)C(C#N)(c1ccc(OC)c(OC)c1)C(C)C (configuration not stated),·,·,–,·,–,·
Cc1cccc(CN2CCN(C(=O)c3cccc4ccccc34)CC2)c1,–,·,–,·,–,·
CC(C(=O)N1CCOCC1)c1ccc([N+](=O)[O-])cc1 (configuration not stated),–,–,–,–,–,55.1
Cc1noc(/C=C/c2cccnc2)c1[N+](=O)[O-],58.9,·,–,·,–,·
CC(OC(=O)CNC(=O)C12CC3CC(CC(C3)C1)C2)C(=O)Nc1ncc(Cl)cc1Cl (configuration not stated),–,–,–,–,–,–
O=[N+]([O-])c1c(NCc2ccco2)ccc2nonc12,–,–,–,–,–,·
Cc1c(Cl)cccc1NC(=S)N1CCC(N(C)CC2CCCO2)CC1 (configuration not stated),–,–,–,–,–,83
COc1cc(-c2noc(C)c2C#Cc2ccccn2)cc(OC)c1OC,–,·,–,·,–,·
CCOC(=O)C1CCN(C(=O)Cn2nc(C)n3c(cc4cc(F)ccc43)c2=O)CC1,–,·,–,·,–,·
COc1cccc(C2c3c(-c4cc(Cl)c(C)cc4O)n[nH]c3C(=O)N2Cc2cccnc2)c1 (configuration not stated),–,–,–,75,–,–
Cc1cc(C)c2c(N)c(C(=O)N/N=C/c3cccs3)sc2n1,–,–,–,–,–,·
COc1ccc(CCN(C)C2CCCN(S(=O)(=O)c3ccccc3)C2)cc1OC (configuration not stated),–,·,–,·,–,·
N#Cc1c(N2CCN(C(=O)c3ccccc3)CC2)nc(-c2ccccc2)c2c1CCCC2,–,–,–,72,–,75
CCn1c2c(c3cc(OCC(C)C)ccc31)CCCC2=O,–,–,–,–,–,–
CC(=O)Nc1ccc(NC(=O)C(C)Oc2ccc(Cl)cc2Cl)cc1 (configuration not stated),–,–,–,–,–,57
NC(=O)c1c(/N=C/c2cccs2)sc2c1CCCC2,–,–,–,–,–,·
O=C(N/N=C/c1ccc([N+](=O)[O-])o1)c1cc(-c2ccc(-c3ccccc3)cc2)nc2ccccc12,–,–,–,–,–,100
COc1cc(/C=N/Nc2nc(N3CCCCC3)nc(N3CCCCC3)n2)ccc1OC(=O)c1ccco1,–,–,–,–,–,60
CCCn1c(NC(=O)c2cccc(C)c2C)nc2ccccc21,?,–,–,–,–,98.2
Cc1ccc(Cn2ncc3c(N4CCN(c5ccccc5C)CC4)ncnc32)cc1,59.4,–,–,–,–,–
CC(C)(C)C1CCc2[nH]c3ccccc3c(=O)c2C1 (configuration not stated),59,–,–,–,–,100
Cc1cc(C)c(S(=O)(=O)Nc2ccccc2C(=O)N2CCCC2)c(C)c1,–,·,–,·,–,·
CN(c1ccccc1)S(=O)(=O)c1cccc(NC(=O)CCNC(=O)c2ccccc2)c1,·,·,–,·,–,·
Cn1c(=O)c(C(=O)COc2ccc(F)cc2Cl)c(N)n(Cc2ccccc2)c1=O,–,–,–,78.8,–,56.0
C1=C(c2ccccc2)N2CCN=C2S1,–,–,–,86,–,–
COc1cc(C(=O)O[C@H]2C/C(C)=C/CC[C@@]3(C)O[C@@H]3[C@H](O)[C@@H]2C(C)C)cc(OC)c1OC,–,·,–,·,–,·
CCCCC(CC)C1OCC(CN2CCCC2)O1 (configuration not stated),–,–,–,–,–,84
CN1CCN(/N=C/c2ccc(Cl)c(Cl)c2)CC1,–,–,–,–,–,97
O=C(N/N=C/c1cc(Br)ccc1O)C(=O)Nc1ccccc1OC(F)(F)C(F)F,57,–,·,77,·,99
